Calls of active or inactive are those of the source.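 The calls were made as follows, unless noted: active = potentiation averaged over duplicate wells exceeding buffer-only control mean by more than 3 SD; inactive = the rest.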

Tested on in the first assay: not listed separately
In words: nonspecific flux increase, KCNQ1-free cells – parental CHO cells, counter-screen for KCNQ1 potentiator project (AID 493006;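 active = duplicate-averaged activation above buffer control mean plus 5 SD of those controls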). The conditions noted are these: parental CHO-K1 cells, FluxOR thallium flux, at 10 µM; hits give high values. The gist of the method: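 Benchmarks – buffer and R-L3 controls · Assay system – untransfected host CHO-K1 cells with FluxOR thallium dye · Measure – fluorescence change ratio scaled 0% buffer, 100% R-L3 · Technique – kinetic thallium-flux fluorescence · Timing – overnight 37 °C plating, 90 min RT dye, 20 min compound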
In general terms: The purpose of a counterscreen is to sort out artefacts and off-target activity.
Take `S=c1nc[nH]c2c1sc1nc(N3CCOCC3)c3c(c12)CCCC3`: the outcome was inactive. For the compound `CCn1c(SCC(=O)Nc2ccccc2F)nnc1-c1cnccn1`, the outcome was inactive. In the case of `CC(C)(C)NCC(O)CON=C1c2ccccc2-c2ccccc21` (centres undefined), the result was inactive. Same read-out and setting: under `O=C(NNC(=O)c1cc(-c2ccccc2)nn1-c1ccccc1)c1ccccc1` stands “inactive”; under `CCN(CC)S(=O)(=O)c1ccc(NC(=O)c2cccnc2Cl)c(NC(=O)c2cccnc2Cl)c1`, “inactive”. As to `O=C(O)c1cc2cc(F)ccc2[nH]1`, the result was inactive. For the compound `COC1(c2ccccc2)NC(=S)NN=C1c1ccccc1` (centres undefined), the result was inactive. `O=C(N/C(=C\c1ccc([N+](=O)[O-])cc1)C(=O)N1CCCCC1)c1ccco1`: the result was inactive. Still for that read-out and setting: in the case of `COc1ccc(NC(=O)CN2CCN(C3c4ccccc4-c4ccccc43)CC2)cc1` it was “inactive”; in that of `CC(c1nccs1)N(C)C(=O)CCc1nnc(Cc2c[nH]c3ccccc23)o1` (centres undefined), “inactive”. In the case of `CCN1CCN(C(c2ccccn2)c2c(NC(=O)c3ccccc3)sc(C)c2C)CC1` (centres undefined), the result was inactive. With `CCN(C(=O)c1cc2c(=O)[nH]c3ccc(C)cc3c2s1)c1ccccc1F`, the outcome was inactive. As to `COc1cccc(-c2nc(=S)c3c(o2)CCCC3)c1`, the result was inactive. In the case of `N=c1sccn1CC(=O)Nc1ccc(S(=O)(=O)N2CCOCC2)cc1`, the result was inactive. Consider `O=C(CCN1Cc2ccccc2C1)c1ccc2c(c1)OCCO2`, for which the result was inactive. Same read-out and setting: in the case of `Cc1ccc(C)c(Cn2c(O)c(N=NC(=S)Nc3ccccc3F)c3ccccc32)c1` it was “inactive”; in that of `Cc1onc(-c2ccccc2)c1C(=O)NC(=S)NNC(=O)c1ccccc1O`, “inactive”; in that of `Cc1cc(/C=N/n2cnnc2)c(C)n1-c1cc(Cl)ccc1Cl`, “inactive”. In the case of `O=C(NCC(c1cccs1)N1CCOCC1)C1CCN(S(=O)(=O)c2cccc(C(F)(F)F)c2)CC1` (centres undefined), the outcome was inactive. On to `COc1ccc(OC)c(NC(=S)NC(=O)c2ccc(Br)o2)c1`, for which the outcome was inactive.

On to `CN(C(=O)c1ccc2c(c1)OCO2)C1CCCCC1`, for which the outcome was inactive.

The next assay deals with Potassium voltage-gated channel subfamily KQT member 1 (Homo sapiens) (UniProt P51787). In words: enhancement of KCNQ1 channel thallium flux – FluxOR thallium flux, CHO cells, duplicates, confirmation (AID 493007).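 As to outcome: cells depolarized by a potassium plus thallium sulfate stimulus after compound.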 The conditions noted are these: KCNQ1 cell line, FluxOR thallium flux fluorescence, at 10 µM; hits give high values, % of reference activator effect, buffer zero. The essentials: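 Material: CHO cells stably expressing the KCNQ1 potassium channel / Times: dye 90 min then compound 20 min, both at room temperature / Detection: kinetic thallium influx fluorescence with FluxOR dye, 10 s baseline, 110 s post-stimulus / Benchmarks: buffer-only wells as 0% and R-L3 activator as 100% / Replicates: each compound tested in duplicate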
Chain of Potassium voltage-gated channel subfamily KQT member 1 (Homo sapiens) (P51787 whole entry, looked up): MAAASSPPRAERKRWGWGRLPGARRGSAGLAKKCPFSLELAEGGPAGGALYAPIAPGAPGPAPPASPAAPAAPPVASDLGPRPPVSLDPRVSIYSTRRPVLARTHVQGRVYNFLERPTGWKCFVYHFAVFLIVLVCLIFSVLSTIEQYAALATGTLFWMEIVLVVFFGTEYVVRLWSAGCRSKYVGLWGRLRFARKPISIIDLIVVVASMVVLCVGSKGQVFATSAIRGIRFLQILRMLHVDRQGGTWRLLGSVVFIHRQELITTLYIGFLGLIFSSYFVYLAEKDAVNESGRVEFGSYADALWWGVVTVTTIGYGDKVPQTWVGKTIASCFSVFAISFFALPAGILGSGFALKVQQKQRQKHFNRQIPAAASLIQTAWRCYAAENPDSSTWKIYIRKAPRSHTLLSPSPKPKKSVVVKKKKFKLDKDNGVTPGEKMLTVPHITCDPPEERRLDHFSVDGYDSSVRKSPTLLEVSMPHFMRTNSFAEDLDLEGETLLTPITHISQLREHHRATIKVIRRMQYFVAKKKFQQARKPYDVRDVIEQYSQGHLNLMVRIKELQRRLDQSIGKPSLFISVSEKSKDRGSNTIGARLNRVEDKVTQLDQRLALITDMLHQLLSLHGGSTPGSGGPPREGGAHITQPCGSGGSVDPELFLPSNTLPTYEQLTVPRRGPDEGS
As to `N#Cc1ccccc1OCCN1C(=O)c2ccccc2C1=O`, the result was inactive. On to `CC1CCCCC1NC(=S)NC(=O)c1sc2ccccc2c1Cl` (centres undefined), for which the potentiation is 54% (active). Same read-out and setting: in the case of `CC(Oc1ccc2ccccc2c1)C(=O)NNC(=S)NC(=O)c1ccco1` (centres undefined) it was 93% (active). Regarding `Cc1cc(C)cc(OCC(=O)NNC(=O)c2cc3ccccc3o2)c1`, the outcome was inactive.

For the compound `Cc1cc(NC(=O)CSCC(=O)OC(C)C(=O)N(C)Cc2ccccc2)no1` (centres undefined), the potentiation was 28% (active).

Turning to `CCn1c(CCNC(=O)c2ccc(Cl)cc2Cl)n[nH]c1=S`, the outcome was inactive. Turning to `Cc1ccc(-n2ncc3c(=O)n(CC(=O)N4CCN(c5ccccc5F)CC4)cnc32)cc1C`, the result was inactive.

Take `O=C(CC1(O)C(=O)N(Cc2ccccc2)c2ccccc21)c1ccncc1` (centres undefined): the potentiation is 27.5% (active). In the case of `O=C(NC(=S)Nc1nc2c(s1)CCCC2)c1ccccc1`, the potentiation was 26% (active). With `COc1ccc(CCNC(=O)CCOc2cc(C)ccc2C)cc1OC`, the result was inactive. Turning to `NC(=Nc1ccc(Cl)cc1)c1ccccc1`, the outcome was inactive. For the compound `S=C(Nc1ccc(Cl)cc1)c1nc2ccccc2s1`, the potentiation is 47.5% (active).

`CCCOc1ccc(C(=O)NNC(=S)NC(=O)c2cc(-c3ccc(Cl)cc3)nc3ccccc23)cc1`: the result was inactive. On the same count and under the same terms, under `COc1ccc(-c2csc(N(CCCN(C)C)C(=O)c3ccccc3F)n2)cc1` stands “inactive”; under `CCOC(=O)c1c(N)sc(C(C)=O)c1C`, “inactive”; under `CCOC(=O)N1CCC(NC(=O)c2cc(C(=O)NCc3ccc(F)cc3)ccc2CO)CC1`, “inactive”. Take `COc1cc(OC)cc(C(=O)N2CC(=O)Nc3ccccc32)c1`: the outcome was inactive. Turning to `O=C(CSc1nnc(-c2ccccn2)n1-c1ccc(Cl)cc1)Nc1ccc2c(c1)OCO2`, the outcome was inactive. Consider `Oc1c(/C=N/c2ccccn2)sc2ccccc12`, for which the potentiation is 18% (active). In the case of `S=c1nc[nH]c2c1sc1nc(N3CCOCC3)c3c(c12)CCCC3`, the potentiation was 105% (active). As to `CCn1c(SCC(=O)Nc2ccccc2F)nnc1-c1cnccn1`, the outcome was inactive.

Take `CC(C)(C)NCC(O)CON=C1c2ccccc2-c2ccccc21` (centres undefined): the result was inactive.

`O=C(NNC(=O)c1cc(-c2ccccc2)nn1-c1ccccc1)c1ccccc1`: the result was inactive. Take `CCN(CC)S(=O)(=O)c1ccc(NC(=O)c2cccnc2Cl)c(NC(=O)c2cccnc2Cl)c1`: the potentiation was 43% (active). Take `O=C(O)c1cc2cc(F)ccc2[nH]1`: the result was inactive.

As to `COC1(c2ccccc2)NC(=S)NN=C1c1ccccc1` (centres undefined), the result was inactive. For the compound `O=C(N/C(=C\c1ccc([N+](=O)[O-])cc1)C(=O)N1CCCCC1)c1ccco1`, the result was inactive. Consider `COc1ccc(NC(=O)CN2CCN(C3c4ccccc4-c4ccccc43)CC2)cc1`, for which the result was inactive.

(Values after PubChem BioAssay.)
